Experimental data taken from ChEMBL document CHEMBL4699501, “Dihydrodibenzothiepine: Promising hydrophobic pharmacophore in the influenza cap-dependent endonuclease inhibitor” (Bioorg Med Chem Lett, 2020).
The source made the active and inactive calls. No cut-off for these calls is given here.

Legend:
[1] = Inhibition of Influenza virus Cap-dependent endonuclease; design: species or system Influenza A virus
Influenza A virus [2] = test: Antiviral activity against Influenza A virus (A/WSN/1933(H1N1)) infected in […] MDBK cells assessed as cell protection incubated for 72 hrs; format: functional, organism-based
Procedure, shortened: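 Madin-Darby bovine kidney cells were infected with A/WSN/33 at 50 TCID50/well and incubated with compound at 37 °C in a CO2 incubator for 72 hr.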

[3] = Metabolic stability in rat liver microsomes assessed as compound remaining at 2 uM incubated for 30 mins; format: ADME, Microsome; conditions: read-out: Stabilty
Procedure, shortened: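 Compound at 2 μM was incubated with rat liver microsomes at 37 °C for 30 min. The read-out is % of compound remaining.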

[4] = Clearance in iv dosed rat by LC/MS/MS analysis; format: ADME, organism-based; conditions: in vivo
Procedure, shortened: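 Rats received a single intravenous dose, and plasma levels were quantified by LC/MS/MS to derive clearance. Values are the mean of duplicate experiments.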

[5] = Fraction unbound in rat serum; format: ADME, cell-free
Procedure, shortened: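 Free fraction was measured in the presence of rat serum. Values are the mean of duplicate experiments.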

Influenza A virus [6] = test: Antiviral activity against Influenza A virus (A/WSN/1933(H1N1)) infected in mouse assessed as reduction in viral titer in lung by measuring reduction in virus infectivity in MDCK cells at 5 mg/kg, po administered after 5 days of infection and measured after 24 hrs; format: functional, organism-based
Procedure, shortened: (§1)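 Mice were inoculated with A/WSN/33 at 100 TCID50/mouse. Oral dosing was twice daily (BID), starting 5 days after infection. Lung virus titer (log TCID50/mL) was determined on MDCK cells 24 h after the first dose.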

Influenza A virus [7] = test: Antiviral activity against Influenza A virus (A/WSN/1933(H1N1)) infected in mouse assessed as reduction in viral titer in lung by measuring reduction in virus infectivity in MDCK cells at 0.4 to 10 mg/kg, po administered after 5 days of infection and measured after 24 hrs; format: functional, organism-based; conditions: dose mg/kg 0.4-10, time […]; procedure, shortened: as §1

SMILES	IC50 [1]	EC50 (Influenza A virus [2])	remaining at 0.5 h, 2 µM [3]	clearance [4]	fraction unbound [5]	Activity (Influenza A virus [6])	Activity (Influenza A virus [7])
C[C@@H](N1CN([C@@H]2c3ccccc3SCc3c(Cl)cccc32)n2ccc(=O)c(O)c2C1=O)C(F)(F)F	0.03 µM	0.00304 µM	102%	0.442 L/h/kg	0.00293	–	–
O=C1c2c(O)c(=O)ccn2N(C2c3ccccc3CSc3ccccc32)CN1C1CC1 (centres undefined)	0.035 µM	0.0137 µM	73.7%	2.76 L/h/kg	0.0783	–	–
C[C@@H](N1CN([C@@H]2c3ccccc3SCc3cccc(F)c32)n2ccc(=O)c(O)c2C1=O)C(F)(F)F	0.0318 µM	0.00375 µM	102%	1.08 L/h/kg	0.012	–	–
C[C@@H](N1CN([C@@H]2c3ccccc3SCc3c(F)cccc32)n2ccc(=O)c(O)c2C1=O)C(F)(F)F	0.0125 µM	0.00385 µM	91.8%	0.502 L/h/kg	0.00978	–	–
COCC(C)N1CN(C2c3ccccc3CSc3ccccc32)n2ccc(=O)c(O)c2C1=O (centres undefined)	0.0579 µM	0.0207 µM	58.6%	2.95 L/h/kg	0.106	–	–
C[C@@H](N1CN([C@H]2c3ccccc3SCc3cccc(Cl)c32)n2ccc(=O)c(O)c2C1=O)C(F)(F)F	0.00995 µM	0.00352 µM	93.3%	1.18 L/h/kg	0.0179	–	–
C[C@@H](N1CN([C@H]2c3ccc(Cl)cc3CSc3ccccc32)n2ccc(=O)c(O)c2C1=O)C(F)(F)F	0.00699 µM	0.0105 µM	96.1%	0.342 L/h/kg	0.00117	–	–
C[C@@H](N1CN([C@H]2c3ccccc3CSc3c(Cl)cccc32)n2ccc(=O)c(O)c2C1=O)C(F)(F)F	0.0232 µM	0.0135 µM	92.3%	0.407 L/h/kg	0.00329	–	–
Cc1ccc(C(c2ccc(C)cc2)N2CN(C(C)C)C(=O)c3c(O)c(=O)ccn32)cc1	0.394 µM	0.44 µM	–	–	–	–	–
C[C@@H](N1CN([C@H]2c3ccccc3CSc3cc(Cl)ccc32)n2ccc(=O)c(O)c2C1=O)C(F)(F)F	0.0621 µM	0.0212 µM	101%	0.732 L/h/kg	0.00303	–	–
CC(C)N1CN(C(c2ccccc2)c2ccccc2)n2ccc(=O)c(O)c2C1=O	0.286 µM	0.0816 µM	–	–	–	–	–
CC(C)N1CN(C(c2ccccc2)c2ccccc2Cl)n2ccc(=O)c(O)c2C1=O (centres undefined)	0.21 µM	0.0778 µM	–	–	–	–	–
C[C@@H](N1CN([C@H]2c3ccccc3CSc3cc(F)ccc32)n2ccc(=O)c(O)c2C1=O)C(F)(F)F	–	0.0143 µM	93.9%	0.804 L/h/kg	0.00807	–	–
CCOC(=O)C1=C[C@@H](OC(CC)CC)[C@H](NC(C)=O)[C@@H](N)C1	–	–	–	–	–	Active	–
C[C@@H](N1CN([C@H]2c3ccccc3CSc3ccc(F)cc32)n2ccc(=O)c(O)c2C1=O)C(F)(F)F	–	0.00816 µM	103%	0.924 L/h/kg	0.00975	–	–
CC(C)N1CN(C2c3ccccc3CCc3ccccc32)n2ccc(=O)c(O)c2C1=O	0.0601 µM	0.0201 µM	–	–	–	–	–
CC(C)N1CN(C(c2cccc(C(F)(F)F)c2)c2cccc(C(F)(F)F)c2)n2ccc(=O)c(O)c2C1=O	0.456 µM	0.386 µM	–	–	–	–	–
C[C@@H](N1CN([C@@H]2c3ccccc3SCc3c2ccc(F)c3F)n2ccc(=O)c(O)c2C1=O)C(F)(F)F	0.00557 µM	0.00428 µM	81.1%	0.66 L/h/kg	0.00411	–	Active
O=C1c2c(O)c(=O)ccn2N(C2c3ccccc3CSc3ccccc32)CN1C(CF)CF (centres undefined)	0.113 µM	0.0275 µM	84.9%	2.01 L/h/kg	–	–	–
CC(C)N1CN(C2c3ccccc3CSc3ccccc32)n2ccc(=O)c(O)c2C1=O (racemic)	–	0.0169 µM	72.6%	1.96 L/h/kg	0.0768	–	–
CC(C)N1CN(C(c2cccc(Cl)c2)c2cccc(Cl)c2)n2ccc(=O)c(O)c2C1=O	0.23 µM	0.0658 µM	–	–	–	–	–

SMILES	IC50 [1]	EC50 (Influenza A virus [2])	remaining at 0.5 h, 2 µM [3]	clearance [4]	fraction unbound [5]	Activity (Influenza A virus [6])	Activity (Influenza A virus [7])
C[C@@H](N1CN([C@H]2c3ccccc3CSc3c(F)cccc32)n2ccc(=O)c(O)c2C1=O)C(F)(F)F	–	0.00341 µM	95.6%	0.618 L/h/kg	0.00574	–	–
C[C@@H](N1CN([C@H]2c3ccccc3CSc3ccc(Cl)cc32)n2ccc(=O)c(O)c2C1=O)C(F)(F)F	0.0249 µM	0.0708 µM	–	–	–	–	–
C[C@@H](N1CN([C@@H]2c3ccccc3CSc3ccccc32)n2ccc(=O)c(O)c2C1=O)C(F)(F)F	–	0.131 µM	–	–	–	–	–
C[C@@H](N1CN([C@H]2c3ccccc3CSc3ccccc32)n2ccc(=O)c(O)c2C1=O)C(F)(F)F	–	0.00469 µM	98.1%	0.948 L/h/kg	0.0103	–	–
C[C@@H](N1CN([C@H]2c3ccc(F)cc3CSc3ccccc32)n2ccc(=O)c(O)c2C1=O)C(F)(F)F	0.0123 µM	0.00354 µM	95.3%	0.696 L/h/kg	0.00383	–	–
C[C@H](N1CN([C@H]2c3ccccc3CSc3ccccc32)n2ccc(=O)c(O)c2C1=O)C(F)(F)F	–	0.0186 µM	79.8%	–	–	–	–
CC(C)N1CN(C(c2ccccc2Cl)c2ccccc2Cl)n2ccc(=O)c(O)c2C1=O	0.037 µM	0.0482 µM	–	–	–	–	–
Cc1cccc(C(c2ccccc2)N2CN(C(C)C)C(=O)c3c(O)c(=O)ccn32)c1 (centres undefined)	0.276 µM	0.219 µM	–	–	–	–	–
C[C@@H](N1CN([C@H]2c3ccccc3CSc3cccc(F)c32)n2ccc(=O)c(O)c2C1=O)C(F)(F)F	0.0371 µM	0.0151 µM	97.4%	0.545 L/h/kg	0.0119	–	–
C[C@@H](N1CN([C@H]2c3cc(Cl)ccc3CSc3ccccc32)n2ccc(=O)c(O)c2C1=O)C(F)(F)F	–	0.00421 µM	94.1%	0.744 L/h/kg	0.00514	–	–
C[C@@H](N1CN([C@H]2c3ccccc3CSc3cccc(Cl)c32)n2ccc(=O)c(O)c2C1=O)C(F)(F)F	0.0762 µM	0.0188 µM	85.4%	0.612 L/h/kg	0.00589	–	–
CC(CN(C)C)N1CN(C2c3ccccc3CSc3ccccc32)n2ccc(=O)c(O)c2C1=O (centres undefined)	–	0.0841 µM	76.4%	5.92 L/h/kg	–	–	–
CC(C)N1CN(C2c3ccccc3COc3ccccc32)n2ccc(=O)c(O)c2C1=O (centres undefined)	–	0.071 µM	–	–	–	–	–
COc1cccc(C(c2cccc(OC)c2)N2CN(C(C)C)C(=O)c3c(O)c(=O)ccn32)c1	1.31 µM	0.589 µM	–	–	–	–	–
CC(C)N1CN(C(c2ccccc2)c2ccc(Cl)cc2)n2ccc(=O)c(O)c2C1=O (centres undefined)	0.291 µM	0.094 µM	–	–	–	–	–
CC(C)N1CN(C(c2ccccc2)c2cccc(Cl)c2)n2ccc(=O)c(O)c2C1=O (centres undefined)	0.101 µM	0.0759 µM	–	–	–	–	–
C[C@@H](N1CN([C@H]2c3cc(F)ccc3CSc3ccccc32)n2ccc(=O)c(O)c2C1=O)C(F)(F)F	0.0443 µM	0.00468 µM	98.9%	1.28 L/h/kg	0.0129	–	–
Cc1ccccc1C(c1ccccc1)N1CN(C(C)C)C(=O)c2c(O)c(=O)ccn21 (centres undefined)	0.142 µM	0.0734 µM	–	–	–	–	–
[2H]C([2H])([2H])C([2H])(N1CN(C2c3ccccc3CSc3ccccc32)n2ccc(=O)c(O)c2C1=O)C([2H])([2H])[2H] (centres undefined)	0.0434 µM	0.0117 µM	74.4%	2.35 L/h/kg	0.0601	–	–
C[C@H](N1CN([C@@H]2c3ccccc3CSc3ccccc32)n2ccc(=O)c(O)c2C1=O)C(F)(F)F	–	0.0217 µM	–	–	–	–	–
